Counter-ions that a name gives are not always drawn. Like-named read-outs stand apart in the source and are kept apart here. Marks after values point to notes of the source that are not given here.
Legend:
[1] = target: CYP2C9 (Homo sapiens, UniProt P11712); experiment: Preliminary in vitro metabolism study, CYP2C9; type: in vitro ADME; conditions: preliminary previously unreported in vitro study
[2] = test system: PDE6; conditions: cited from earlier work
[3] = test system: healthy Chinese males; experiment: Safety and tolerability; type: in vivo, human
Method in brief: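 Healthy Chinese males aged 22–45 y with BMI 19.0–24.0 kg/m2, 10 per group. They took 30 or 60 mg oral test compound tablets once daily for 5 days after an overnight fast, with standardized diets. Monitoring covered physical and ophthalmologic exams, vital signs, 12-lead ECG and labs (hematology, chemistry, coagulation, urinalysis), with a day-8 follow-up. The investigator graded AEs for severity and drug relationship, coded in MedDRA 20.0.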

[4] = test system: PDE11; conditions: cited from earlier work
[5] = test system: PDE9; conditions: cited from earlier work
[6] = target: CYP3A4 (Homo sapiens, UniProt P08684); experiment: Preliminary in vitro metabolism study, CYP3A4; type: in vitro ADME; conditions: preliminary previously unreported in vitro study
CYP3A4, sequence (P08684 whole entry): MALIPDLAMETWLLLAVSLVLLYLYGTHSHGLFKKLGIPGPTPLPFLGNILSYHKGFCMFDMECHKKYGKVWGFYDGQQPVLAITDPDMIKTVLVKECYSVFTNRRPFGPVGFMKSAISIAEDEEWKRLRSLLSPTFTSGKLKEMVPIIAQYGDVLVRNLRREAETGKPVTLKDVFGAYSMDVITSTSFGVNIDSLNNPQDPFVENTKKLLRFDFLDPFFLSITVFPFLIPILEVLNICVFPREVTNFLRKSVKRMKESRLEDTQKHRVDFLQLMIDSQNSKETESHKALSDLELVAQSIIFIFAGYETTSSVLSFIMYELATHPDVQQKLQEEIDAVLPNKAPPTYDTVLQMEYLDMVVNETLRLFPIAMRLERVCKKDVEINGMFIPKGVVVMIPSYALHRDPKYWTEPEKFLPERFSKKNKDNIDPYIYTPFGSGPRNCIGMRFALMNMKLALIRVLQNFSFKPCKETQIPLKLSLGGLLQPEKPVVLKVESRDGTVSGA

[7] = type: in vivo, human; conditions: for AUC0-24 / Cmax / T1/2 / Cmin,ss / Cmax,ss: geometric mean (CV%); for Tmax: median (range); for C24: mean (SD)
Method in brief: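 Males took 30 or 60 mg oral test compound once daily for 5 days, fasted, 10 per group. Blood (5 mL) was drawn predose and 0.25–24 h postdose on days 1 and 5, and predose on days 3 and 4. Serum (3500 rpm, 10 min, 4 °C; stored –70 °C) was assayed for parent and M1, M5, M12 by LC-MS/MS MRM, linear 0.5–1000 ng/mL. Parameters came from noncompartmental analysis, reported as geometric mean (CV%), Tmax median (range), C24 mean (SD).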

[8] = test system: PDE3; conditions: cited from earlier work
[9] = 30 mg once daily 5 days, n=10, probably or possibly related to the study drug
[10] = 60 mg once daily 5 days, n=10, probably or possibly related to the study drug
[11] = 5-day once-daily doses at 30 and 60 mg
[12] = 30 mg oral once daily, day 1, serum, n=10
[13] = 30 mg oral once daily, day 5, serum, n=9
[14] = 60 mg oral once daily, day 1, serum, n=10
[15] = 60 mg oral once daily, day 5, serum, n=10

CYP2C9, sequence (P11712 whole entry): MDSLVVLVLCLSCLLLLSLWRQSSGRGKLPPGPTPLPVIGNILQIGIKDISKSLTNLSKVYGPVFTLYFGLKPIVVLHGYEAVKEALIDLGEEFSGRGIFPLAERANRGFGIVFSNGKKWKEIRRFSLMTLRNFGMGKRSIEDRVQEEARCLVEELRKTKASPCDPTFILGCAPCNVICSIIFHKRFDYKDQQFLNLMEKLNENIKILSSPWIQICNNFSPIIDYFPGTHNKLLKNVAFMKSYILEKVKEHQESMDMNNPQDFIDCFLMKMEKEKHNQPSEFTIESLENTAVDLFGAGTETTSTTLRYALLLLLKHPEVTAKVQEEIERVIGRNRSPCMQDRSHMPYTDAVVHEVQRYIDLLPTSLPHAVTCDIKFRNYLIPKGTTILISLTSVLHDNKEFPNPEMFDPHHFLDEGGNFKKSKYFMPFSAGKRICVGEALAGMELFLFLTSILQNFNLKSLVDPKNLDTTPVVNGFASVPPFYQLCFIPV

In the case of `CCCc1nn(C)c2c(=O)[nH]c(-c3cc(S(=O)(=O)N4C[C@@H](C)N[C@@H](C)C4)ccc3OCC)nc12` [Aildenafil, aildenafil citrate], the “involvement of CYP2C9 in the metabolism” value [1] is listed as “involvement”, the “inhibition ratio relative to similar products” value [2] is listed as 0.30 and the “Blood glucose: elevated: Cases, No.” value ([3]; 30 mg once daily 5 days, n=10) is listed as 0 No. For the same compound, the “Blood glucose: elevated: Participants, No. (%)” value ([3]; 30 mg once daily 5 days, n=10) was 0 (0) No. (%), the “Fatigue: Cases, No.” value ([3]; 30 mg once daily 5 days, n=10) was 0 No and the “Fatigue: Participants, No. (%)” value ([3]; 30 mg once daily 5 days, n=10) was 0 (0) No. (%). For the same compound, the “Head discomfort: Cases, No.” value ([3]; 30 mg once daily 5 days, n=10) was 0 No, the “Head discomfort: Participants, No. (%)” value ([3]; 30 mg once daily 5 days, n=10) was 0 (0) No. (%) and the “Lymphocyte count: decreased: Cases, No.” value ([3]; 30 mg once daily 5 days, n=10) was 0 No. For the same compound, the “Lymphocyte count: decreased: Participants, No. (%)” value ([3]; 30 mg once daily 5 days, n=10) was 0 (0) No. (%), the “Lymphocyte percentage: decreased: Cases, No.” value ([3]; 30 mg once daily 5 days, n=10) was 0 No and the “Lymphocyte percentage: decreased: Participants, No. (%)” value ([3]; 30 mg once daily 5 days, n=10) was 0 (0) No. (%). For the same compound, the “Myalgia: Cases, No.” value ([3]; 30 mg once daily 5 days, n=10) was 0 No, the “Myalgia: Participants, No. (%)” value ([3]; 30 mg once daily 5 days, n=10) was 0 (0) No. (%) and the “Chest discomfort: Cases, No.” value [3, 9] was 1^a No. For the same compound, the “Chest discomfort: Participants, No. (%)” value [3, 9] was 1 (10.0)^a No. (%), the “Vomiting: Cases, No.” value [3, 9] was 1^a No and the “Vomiting: Participants, No. (%)” value [3, 9] was 1 (10.0)^a No. (%). The “Chest discomfort: Cases, No.” value ([3]; 60 mg once daily 5 days, n=10) was 0 No, the “Chest discomfort: Participants, No. (%)” value ([3]; 60 mg once daily 5 days, n=10) was 0 (0) No. (%) and the “Influenza-like illness: Cases, No.” value ([3]; 60 mg once daily 5 days, n=10) was 1 No. The “Influenza-like illness: Participants, No. (%)” value ([3]; 60 mg once daily 5 days, n=10) was 1 (10.0) No. (%), the “Vomiting: Cases, No.” value ([3]; 60 mg once daily 5 days, n=10) was 0 No and the “Vomiting: Participants, No. (%)” value ([3]; 60 mg once daily 5 days, n=10) was 0 (0) No. (%). For the same compound, the “Blood glucose: elevated: Cases, No.” value [3, 10] was 1^a No, the “Blood glucose: elevated: Participants, No. (%)” value [3, 10] was 1 (10.0)^a No. (%) and the “Fatigue: Cases, No.” value [3, 10] was 2^a No. For the same compound, the “Head discomfort: Cases, No.” value [3, 10] was 1^a No, the “Head discomfort: Participants, No. (%)” value [3, 10] was 1 (10.0)^a No. (%) and the “Lymphocyte count: decreased: Cases, No.” value [3, 10] was 1^a No. The “Lymphocyte count: decreased: Participants, No. (%)” value [3, 10] was 1 (10.0)^a No. (%), the “Lymphocyte percentage: decreased: Cases, No.” value [3, 10] was 1^a No and the “Lymphocyte percentage: decreased: Participants, No. (%)” value [3, 10] was 1 (10.0)^a No. (%). The “fatalities or serious AEs” value [3, 11] was “no fatalities or serious AEs”, the “impact on heart rate, blood pressure, or visual function” value [3, 11] was “no clinically significant impact” and the “severity of observed AEs” value [3, 11] was “mild to moderate”. For the same compound, the “instances of AEs assessed by the investigator to be linked to the study drug” value ([3]; both dose groups, 20 participants) was 26, the “creatine kinase compared with baseline” value ([3]; day 4) was “failed to reveal any noteworthy deviations” and the “inhibition ratio relative to similar products” value [4] was 0.49. The “inhibition ratio relative to similar products” value [5] was 0.06, the “involvement of CYP3A4 in the metabolism” value [6] was “involvement” and the AUC0-24 [7, 12] was 313.78 (45.3) h·ng/mL. For the same compound, the Cmax [7, 12] was 81.03 (45.3) ng/mL, the T1/2 [7, 12] was 2.75 (21.2) h and the Tmax ([7]; 30 mg oral once daily, day 1, serum) was 1.00 (0.50-2.00) h. For the same compound, the C24 ([7]; 30 mg oral once daily, day 5, serum concentration at 24 hours) was 0.92 (148.0)^b ng/mL, the AUC0-24 [7, 13] was 346.23 (51.8)^b h·ng/mL and the “Cmin,ss” value [7, 13] was 1.05 (75.7)^b ng/mL. For the same compound, the T1/2 [7, 13] was 3.61 (38.1)^b h, the “Cmax,ss” value ([7]; 30 mg oral once daily, day 5, serum, n=10) was 84.61 (55.9) ng/mL and the Tmax ([7]; 30 mg oral once daily, day 5, serum) was 0.75 (0.25-2.00) h. The C24 ([7]; 60 mg oral once daily, day 1, serum concentration at 24 hours) was 1.71 (54.1) ng/mL, the AUC0-24 [7, 14] was 963.18 (44.8) h·ng/mL and the Cmax [7, 14] was 199.10 (37.8) ng/mL. For the same compound, the T1/2 [7, 14] was 3.26 (19.7) h, the Tmax ([7]; 60 mg oral once daily, day 1, serum) was 1.00 (0.50-2.00) h and the C24 ([7]; 60 mg oral once daily, day 5, serum concentration at 24 hours) was 3.85 (66.8) ng/mL. For the same compound, the AUC0-24 [7, 15] was 1683.67 (45.1) h·ng/mL, the “Cmax,ss” value [7, 15] was 319.71 (23.8) ng/mL and the “Cmin,ss” value [7, 15] was 3.61 (61.3) ng/mL. The T1/2 [7, 15] was 3.38 (24.2) h, the Tmax ([7]; 60 mg oral once daily, day 5, serum) was 0.88 (0.50-3.00) h and the “amount in the blood at 24 hours relative to Cmax” value ([7]; after the first dose, 30 or 60 mg) was “less than 1/20”. For the same compound, the “inhibition ratio relative to similar products” value [8] was 0.75.

Source: paper PMC10937897 (Sexual Medicine, 2024)
